The source made the active and inactive calls. The calls are words filed in the database; no cut-off is given here.
Tests used:
[1] = biological target: Glycogen synthase kinase-3 beta (Homo sapiens) (UniProt P49841); experiment: Residual activity at human GSK3-beta at 10 uM in presence of 10 uM ATP relative to control
How it was run: (§1)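 Panel of Ser/Thr and Tyr protein kinases, each tested with 10 µM compound in the presence of 10 µM ATP; activity expressed relative to control.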

[2] = biological target: Aurora kinase A (Homo sapiens) (UniProt O14965); experiment: Residual activity at human Aurora A at 10 uM in presence of 10 uM ATP relative to control; how it was run: as §1
[3] = biological target: Protein kinase C eta type (Homo sapiens) (UniProt P24723); experiment: Residual activity at human PKCeta at 10 uM in presence of 10 uM ATP relative to control
How it was run: (§2)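 Single-concentration counter-screen across a panel of 80 Ser/Thr and Tyr protein kinases. Compound was tested at 10 µM with ATP at 10 µM. Activity remaining in each kinase is expressed relative to control.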

[4] = biological target: Serine/threonine-protein kinase Sgk1 (Homo sapiens) (UniProt O00141); experiment: Residual activity at human SGK at 10 uM in presence of 10 uM ATP relative to control; how it was run: as §2
[5] = biological target: Ribosomal protein S6 kinase beta-1 (Homo sapiens) (UniProt P23443); experiment: Residual activity at human p70S6K at 10 uM in presence of 10 uM ATP relative to control; how it was run: as §2
[6] = biological target: Proto-oncogene tyrosine-protein kinase Src (Homo sapiens) (UniProt P12931); experiment: Residual activity at human cSRC at 10 uM in presence of 10 uM ATP relative to control; how it was run: as §2
[7] = biological target: Protein kinase C iota type (Homo sapiens) (UniProt P41743); experiment: Residual activity at human PKCiota at 10 uM in presence of 10 uM ATP relative to control; how it was run: as §2
[8] = biological target: Cyclin-dependent kinase 1/cyclin B1 (Homo sapiens) (UniProt P06493+P14635); experiment: Residual activity at human CDK1/CyclinB at 10 uM in presence of 10 uM ATP relative to control; format: protein-complex assay; how it was run: as §1
[9] = biological target: RAF proto-oncogene serine/threonine-protein kinase (Homo sapiens) (UniProt P04049); experiment: Residual activity at human c-RAF at 10 uM in presence of 10 uM ATP relative to control; how it was run: as §2
[10] = biological target: 3-phosphoinositide-dependent protein kinase 1 (Homo sapiens) (UniProt O15530); experiment: Residual activity at human PDK1 at 10 uM in presence of 10 uM ATP relative to control; how it was run: as §2
[11] = biological target: Cyclin-dependent kinase 7/ cyclin H (Homo sapiens) (UniProt P51946+P50613); experiment: Residual activity at human CDK7/CyclinH/MAT1 at 10 uM in presence of 10 uM ATP relative to control; format: protein-complex assay; how it was run: as §1
[12] = Dissociation constant, pKa of the compound; format: physicochemical
How it was run: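 UV-metric titration under argon at 25 ± 0.5 °C. 10 mM DMSO stock diluted into 0.15 M KCl containing 60, 50, 40 or 30 wt% MeOH, with 0.25 mM KH2PO4. Brought to pH 11.0 with 0.5 M KOH, then titrated with 0.5 M HCl to pH 4, at most 0.15 pH unit per step. UV 200-500 nm recorded after each addition; Yasuda-Shedlovsky extrapolation to zero cosolvent.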

[13] = biological target: Insulin-like growth factor 1 receptor (Homo sapiens) (UniProt P08069); experiment: Residual activity at human IGF1R at 10 uM in presence of 10 uM ATP relative to control; how it was run: as §1
[14] = biological target: Tyrosine-protein kinase SYK (Homo sapiens) (UniProt P43405); experiment: Residual activity at human Syk at 10 uM in presence of 10 uM ATP relative to control; how it was run: as §2
[15] = biological target: Protein kinase C epsilon type (Homo sapiens) (UniProt Q02156); experiment: Residual activity at human PKCepsilon at 10 uM in presence of 10 uM ATP relative to control; how it was run: as §2
[16] = Metabolism in human microsome after 1 hr; format: ADME; settings: microsomes, read-out: Activity
[17] = biological target: Ribosomal protein S6 kinase alpha-5 (Homo sapiens) (UniProt O75582); experiment: Residual activity at human MSK1 at 10 uM in presence of 10 uM ATP relative to control; how it was run: as §2
Rattus norvegicus = organism: Rattus norvegicus; experiment: Residual activity at rat AMPK at 10 uM in presence of 10 uM ATP relative to control; how it was run: as §2
[18] = biological target: Protein kinase C beta type (Homo sapiens) (UniProt P05771); experiment: Residual activity at human PKCbeta2 at 10 uM in presence of 10 uM ATP relative to control; how it was run: as §2
[19] = biological target: Cyclin-dependent kinase 2/cyclin A (Homo sapiens) (UniProt P24941+P20248+P78396); experiment: Residual activity at human CDK2/CyclinA at 10 uM in presence of 10 uM ATP relative to control; format: protein-complex assay; how it was run: as §1
[20] = biological target: Mitogen-activated protein kinase 8 (Homo sapiens) (UniProt P45983); experiment: Residual activity at human JNK1alpha1 at 10 uM in presence of 10 uM ATP relative to control; how it was run: as §2
[21] = biological target: Serine/threonine-protein kinase Chk2 (Homo sapiens) (UniProt O96017); experiment: Residual activity at human Chk2 at 10 uM in presence of 10 uM ATP relative to control; how it was run: as §1
[22] = Cmax in rat at 10 mg/kg, po; format: ADME, organism-based; parameters: dose 10 mg/kg, route oral; settings: in vivo
How it was run: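 Rats given a single 10 mg/kg dose, intravenously or orally. The compound was given as its potassium salt, prepared with KOH in THF/water, for the in vivo work.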

[23] = biological target: Inhibitor of nuclear factor kappa-B kinase subunit alpha (Homo sapiens) (UniProt O15111); experiment: Residual activity at human IKKalpha at 10 uM in presence of 10 uM ATP relative to control; how it was run: as §1
[24] = biological target: MAP kinase-activated protein kinase 5 (Homo sapiens) (UniProt Q8IW41); experiment: Residual activity at human PRAK at 10 uM in presence of 10 uM ATP relative to control; how it was run: as §2
[25] = biological target: Mitogen-activated protein kinase 1 (Homo sapiens) (UniProt P28482); experiment: Residual activity at human MAPK1 at 10 uM in presence of 10 uM ATP relative to control; how it was run: as §2
Mast cell = experiment: Inhibition of SCF-induced PKB/Akt phosphorylation in mouse mast cells at 10 uM; format: functional, cell-based
How it was run: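 Bone marrow mast cells from 4- to 8-week-old wild-type mice, derived ≥4 weeks in 20 ng/mL SCF plus 20 ng/mL IL-3 and confirmed c-kit+ by FACS. Cells at 2.5 × 10^6/mL starved 24 h without SCF/IL-3, preincubated 20 min with compound or 1% DMSO, stimulated 15 min at 37 °C with 20 ng/mL SCF. Fixed in 1.5% paraformaldehyde, permeabilized with 0.2% Triton X-100, phospho-Ser-473 Akt read by FACS.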

[26] = biological target: RAC-alpha serine/threonine-protein kinase (Homo sapiens) (UniProt P31749); experiment: Residual activity at human PKBalpha at 10 uM in presence of 10 uM ATP relative to control; how it was run: as §2
[27] = biological target: Cyclin-dependent kinase 5/CDK5 activator 1 (Homo sapiens) (UniProt Q00535+Q15078); experiment: Residual activity at human CDK5/p35 at 10 uM in presence of 10 uM ATP relative to control; format: protein-complex assay; how it was run: as §1
Sequence of Cyclin-dependent kinase 5/CDK5 activator 1 (Homo sapiens) (Q00535 whole entry): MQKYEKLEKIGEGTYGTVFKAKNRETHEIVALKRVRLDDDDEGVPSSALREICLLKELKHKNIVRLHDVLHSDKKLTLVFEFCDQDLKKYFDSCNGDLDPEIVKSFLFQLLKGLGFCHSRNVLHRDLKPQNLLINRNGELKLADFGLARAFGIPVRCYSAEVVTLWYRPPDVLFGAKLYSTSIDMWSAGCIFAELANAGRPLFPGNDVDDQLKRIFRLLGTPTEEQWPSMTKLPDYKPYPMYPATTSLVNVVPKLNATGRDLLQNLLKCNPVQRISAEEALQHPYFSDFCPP
Sequence of Cyclin-dependent kinase 5/CDK5 activator 1 (Homo sapiens) (Q15078 99-307 partner limits assumed): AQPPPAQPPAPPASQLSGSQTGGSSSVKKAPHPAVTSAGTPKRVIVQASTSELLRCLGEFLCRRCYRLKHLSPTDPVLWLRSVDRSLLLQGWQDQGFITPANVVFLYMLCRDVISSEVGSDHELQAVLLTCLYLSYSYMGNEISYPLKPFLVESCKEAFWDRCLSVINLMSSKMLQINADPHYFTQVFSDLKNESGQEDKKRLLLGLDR

Sequence of Proto-oncogene tyrosine-protein kinase Src (Homo sapiens) (P12931 2-536 limits assumed): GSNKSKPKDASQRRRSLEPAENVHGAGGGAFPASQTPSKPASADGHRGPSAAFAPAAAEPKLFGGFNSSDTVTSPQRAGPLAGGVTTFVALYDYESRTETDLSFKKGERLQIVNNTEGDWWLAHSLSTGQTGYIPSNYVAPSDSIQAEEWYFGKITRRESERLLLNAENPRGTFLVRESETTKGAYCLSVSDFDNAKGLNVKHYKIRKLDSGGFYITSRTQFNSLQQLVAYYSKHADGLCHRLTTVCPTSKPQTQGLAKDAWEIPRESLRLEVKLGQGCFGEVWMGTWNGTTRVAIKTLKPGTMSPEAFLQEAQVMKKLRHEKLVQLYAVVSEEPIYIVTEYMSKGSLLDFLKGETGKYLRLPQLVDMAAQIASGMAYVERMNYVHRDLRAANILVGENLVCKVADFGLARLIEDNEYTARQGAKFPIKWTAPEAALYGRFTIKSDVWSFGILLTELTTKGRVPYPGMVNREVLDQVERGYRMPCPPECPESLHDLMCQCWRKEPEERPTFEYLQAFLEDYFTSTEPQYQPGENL
Sequence of Protein kinase C iota type (Homo sapiens) (P41743 whole entry): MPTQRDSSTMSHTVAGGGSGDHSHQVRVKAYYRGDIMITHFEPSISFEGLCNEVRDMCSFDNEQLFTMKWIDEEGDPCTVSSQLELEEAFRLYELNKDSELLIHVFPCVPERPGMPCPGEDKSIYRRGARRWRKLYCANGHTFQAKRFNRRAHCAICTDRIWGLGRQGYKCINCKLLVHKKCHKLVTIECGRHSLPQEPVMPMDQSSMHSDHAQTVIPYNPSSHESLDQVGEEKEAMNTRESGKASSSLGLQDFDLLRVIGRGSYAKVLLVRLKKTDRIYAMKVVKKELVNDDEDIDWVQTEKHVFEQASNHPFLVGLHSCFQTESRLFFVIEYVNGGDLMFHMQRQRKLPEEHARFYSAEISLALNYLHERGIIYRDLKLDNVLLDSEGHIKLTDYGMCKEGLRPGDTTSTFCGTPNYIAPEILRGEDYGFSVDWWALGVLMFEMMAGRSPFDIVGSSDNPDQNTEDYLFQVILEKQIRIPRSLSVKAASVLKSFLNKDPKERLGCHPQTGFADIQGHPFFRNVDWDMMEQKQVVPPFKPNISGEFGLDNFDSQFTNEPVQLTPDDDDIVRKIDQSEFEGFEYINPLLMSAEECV
Sequence of Insulin-like growth factor 1 receptor (Homo sapiens) (P08069 31-736 limits assumed): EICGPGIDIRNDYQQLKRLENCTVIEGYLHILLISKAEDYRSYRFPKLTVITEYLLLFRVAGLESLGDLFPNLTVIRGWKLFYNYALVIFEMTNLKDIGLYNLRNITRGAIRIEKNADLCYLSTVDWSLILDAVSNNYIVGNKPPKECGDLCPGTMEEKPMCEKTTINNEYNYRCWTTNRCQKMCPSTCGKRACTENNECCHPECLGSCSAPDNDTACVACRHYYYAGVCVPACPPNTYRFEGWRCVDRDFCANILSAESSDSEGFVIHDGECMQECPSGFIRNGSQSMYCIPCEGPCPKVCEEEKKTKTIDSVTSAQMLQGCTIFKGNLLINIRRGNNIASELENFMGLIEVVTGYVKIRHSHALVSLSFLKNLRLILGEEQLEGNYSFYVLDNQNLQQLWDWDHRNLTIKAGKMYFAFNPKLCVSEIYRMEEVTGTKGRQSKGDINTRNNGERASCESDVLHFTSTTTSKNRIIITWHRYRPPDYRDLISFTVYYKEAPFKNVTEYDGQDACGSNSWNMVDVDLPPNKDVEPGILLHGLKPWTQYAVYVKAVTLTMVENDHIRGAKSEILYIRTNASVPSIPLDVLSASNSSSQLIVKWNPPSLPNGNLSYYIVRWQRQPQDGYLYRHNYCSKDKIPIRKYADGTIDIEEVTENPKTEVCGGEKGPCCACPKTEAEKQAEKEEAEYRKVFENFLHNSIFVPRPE
Sequence of Insulin-like growth factor 1 receptor (Homo sapiens) (P08069 741-1367 limits assumed): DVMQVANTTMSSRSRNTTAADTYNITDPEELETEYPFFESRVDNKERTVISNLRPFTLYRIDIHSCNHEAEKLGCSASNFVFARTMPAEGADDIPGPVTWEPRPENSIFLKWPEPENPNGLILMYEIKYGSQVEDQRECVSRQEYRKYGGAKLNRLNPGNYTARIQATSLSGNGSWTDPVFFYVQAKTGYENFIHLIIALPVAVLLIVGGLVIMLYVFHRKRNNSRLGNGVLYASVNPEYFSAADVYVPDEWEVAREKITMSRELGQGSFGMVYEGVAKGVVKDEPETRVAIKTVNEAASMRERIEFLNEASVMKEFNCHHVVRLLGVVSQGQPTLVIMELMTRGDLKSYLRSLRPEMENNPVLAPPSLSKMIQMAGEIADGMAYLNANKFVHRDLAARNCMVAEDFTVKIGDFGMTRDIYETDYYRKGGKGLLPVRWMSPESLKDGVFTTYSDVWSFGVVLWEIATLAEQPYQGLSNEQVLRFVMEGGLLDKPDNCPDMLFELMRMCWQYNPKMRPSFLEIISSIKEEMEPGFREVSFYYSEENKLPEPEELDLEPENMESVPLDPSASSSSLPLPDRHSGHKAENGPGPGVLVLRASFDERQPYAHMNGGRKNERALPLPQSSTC
Sequence of 3-phosphoinositide-dependent protein kinase 1 (Homo sapiens) (O15530 whole entry): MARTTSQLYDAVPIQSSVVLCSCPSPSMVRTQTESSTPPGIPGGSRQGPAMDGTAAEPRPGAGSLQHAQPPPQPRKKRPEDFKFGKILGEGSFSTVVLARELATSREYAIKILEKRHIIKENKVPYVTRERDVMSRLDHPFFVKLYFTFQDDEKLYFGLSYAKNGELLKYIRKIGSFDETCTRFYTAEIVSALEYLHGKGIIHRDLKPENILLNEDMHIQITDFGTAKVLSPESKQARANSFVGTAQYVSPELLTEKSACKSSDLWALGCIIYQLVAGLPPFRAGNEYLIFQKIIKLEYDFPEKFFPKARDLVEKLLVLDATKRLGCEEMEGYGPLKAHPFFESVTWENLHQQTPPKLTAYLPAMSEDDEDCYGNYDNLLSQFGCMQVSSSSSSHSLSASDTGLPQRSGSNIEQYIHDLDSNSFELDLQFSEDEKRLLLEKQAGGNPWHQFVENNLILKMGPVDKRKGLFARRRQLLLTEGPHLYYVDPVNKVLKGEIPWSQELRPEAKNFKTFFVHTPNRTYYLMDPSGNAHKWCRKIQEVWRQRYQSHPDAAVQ
Sequence of Mitogen-activated protein kinase 8 (Homo sapiens) (P45983 whole entry): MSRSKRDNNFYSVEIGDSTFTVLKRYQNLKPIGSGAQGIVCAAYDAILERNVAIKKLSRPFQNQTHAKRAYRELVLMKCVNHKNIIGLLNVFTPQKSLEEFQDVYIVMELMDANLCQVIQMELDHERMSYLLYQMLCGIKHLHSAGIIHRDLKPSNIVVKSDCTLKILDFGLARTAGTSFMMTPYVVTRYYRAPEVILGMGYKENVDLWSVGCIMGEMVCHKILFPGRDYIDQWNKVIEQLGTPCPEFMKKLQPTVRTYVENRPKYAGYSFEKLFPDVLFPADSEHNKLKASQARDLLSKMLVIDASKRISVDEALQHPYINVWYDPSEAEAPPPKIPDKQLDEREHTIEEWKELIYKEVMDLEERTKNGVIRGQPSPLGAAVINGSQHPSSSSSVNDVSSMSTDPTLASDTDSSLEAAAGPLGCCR
Sequence of Aurora kinase A (Homo sapiens) (O14965 whole entry): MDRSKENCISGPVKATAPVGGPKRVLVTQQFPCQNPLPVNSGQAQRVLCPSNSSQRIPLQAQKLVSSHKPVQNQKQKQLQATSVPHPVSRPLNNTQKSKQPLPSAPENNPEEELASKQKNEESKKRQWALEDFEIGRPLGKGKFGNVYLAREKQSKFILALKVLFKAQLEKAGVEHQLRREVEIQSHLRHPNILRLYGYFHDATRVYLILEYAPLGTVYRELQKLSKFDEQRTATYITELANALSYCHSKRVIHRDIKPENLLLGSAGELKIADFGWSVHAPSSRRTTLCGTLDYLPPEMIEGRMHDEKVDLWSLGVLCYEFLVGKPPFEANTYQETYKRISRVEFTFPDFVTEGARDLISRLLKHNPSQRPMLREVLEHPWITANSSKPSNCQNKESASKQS
Sequence of RAC-alpha serine/threonine-protein kinase (Homo sapiens) (P31749 whole entry): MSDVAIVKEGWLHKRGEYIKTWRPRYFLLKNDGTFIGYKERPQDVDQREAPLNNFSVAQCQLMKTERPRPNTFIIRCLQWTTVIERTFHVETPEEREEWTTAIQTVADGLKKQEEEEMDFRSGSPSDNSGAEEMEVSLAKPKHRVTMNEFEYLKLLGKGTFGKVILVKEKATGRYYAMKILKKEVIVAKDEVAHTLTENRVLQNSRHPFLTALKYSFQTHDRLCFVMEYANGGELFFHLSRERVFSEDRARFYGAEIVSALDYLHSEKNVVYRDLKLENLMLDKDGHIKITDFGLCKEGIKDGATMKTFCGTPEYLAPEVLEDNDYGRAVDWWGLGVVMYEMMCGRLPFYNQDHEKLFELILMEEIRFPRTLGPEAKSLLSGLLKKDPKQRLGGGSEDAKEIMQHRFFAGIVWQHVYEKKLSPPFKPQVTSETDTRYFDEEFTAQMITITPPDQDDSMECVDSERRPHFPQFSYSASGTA

Activity [1]: 84%
Activity [2]: 85%
Activity [3]: 91%
Activity [4]: 98%
Activity [5]: 190%
Activity [6]: 66%
Activity [7]: 84%
Activity [8]: 80%
Activity [9]: 99%
Activity [10]: 104%
Activity [11]: 77%
pKa [12]: 8.4
Activity [13]: 96%
Activity [14]: 93%
Activity [15]: 93%
metabolised at 1 h [16]: 10%
Activity [17]: 72%
Activity (Rattus norvegicus): 90%
Activity [18]: 98%
Activity [19]: 84%
Activity [20]: 97%
Activity [21]: 82%
Cmax [22]: 309 ng/mL
Activity [23]: 82%
Activity [24]: 95%
Activity [25]: 103%
Activity [26]: 97%
Activity [27]: 83%
SMILES: O=C1NC(=O)/C(=C/c2ccc(-c3ccc(F)cc3O)o2)S1
Activity (Mast cell): inactive
